# Test results as given in ChEMBL document CHEMBL1149142, “Synthesis, biological activity and molecular modeling of 6-benzylthioinosine analogues as subversive substrates of Toxoplasma gondii adenosine kinase” (2004).
# What was measured:
# [1] = Effect of compound on percent survival of human fibroblast cells in culture was determined at 25 uM; type: functional; details: read-out: Survival
# Outline: (§1)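 Uninfected human foreskin fibroblast monolayers (≤30 passages) in RPMI 1640 are attached for at least 24 h at 37 °C in 5% CO2. Compound is added at the same concentrations as in the parasite assay and incubated 48 h. MTT is added for 4 h, formazan is dissolved in DMSO, and absorbance is read at 540 nm; at least triplicates.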
# [2] = tested on: Toxoplasma gondii; assay: Effect of compound on percent survival of wild type (RH) strain of Toxoplasma gondii grown in human fibroblast cells at 25 uM; type: functional
# Outline: (§2)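 Human foreskin fibroblast monolayers (≤30 passages) in RPMI 1640 are infected with tachyzoites at one parasite per cell in 3% FBS for 1 h, then washed, with FBS kept at 10%. Compound is added in 50% ethanol stock (2.5% ethanol final) and incubated 18 h. Medium is replaced with drug-free [5,6-3H]uracil (2 μCi/mL) for 6 h. TCA-precipitable radioactivity is counted; at least triplicates.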
# [3] = Effect of compound on percent survival of human fibroblast cells in culture was determined at 0 uM; type: functional; outline: as §1
# [4] = Effect of compound on percent survival of human fibroblast cells in culture was determined at 50 uM; type: functional; details: read-out: Survival; outline: as §1
# [5] = tested on: Toxoplasma gondii; assay: Effect of compound on percent survival of wild type (RH) strain of Toxoplasma gondii grown in human fibroblast cells at 0 uM; type: functional; outline: as §2
# [6] = Effect of compound on percent survival of human fibroblast cells in culture was determined at 10 uM; type: functional; details: read-out: Survival; outline: as §1
# [7] = tested on: Toxoplasma gondii; assay: Effect of compound on percent survival of wild type (RH) strain of Toxoplasma gondii grown in human fibroblast cells at 10 uM; type: functional; outline: as §2
# [8] = Effect of compound on percent survival of human fibroblast cells in culture was determined at 5 uM; type: functional; details: read-out: Survival; outline: as §1
# [9] = tested on: Toxoplasma gondii; assay: Effect of compound on percent survival of wild type (RH) strain of Toxoplasma gondii grown in human fibroblast cells at 5 uM; type: functional; outline: as §2
# [10] = tested on: Toxoplasma gondii; assay: Effect of compound on percent survival of wild type (RH) strain of Toxoplasma gondii grown in human fibroblast cells at 50 uM; type: functional; outline: as §2
# [11] = tested on: Toxoplasma gondii; assay: Effect of compound on percent survival of adenosine kinase deficient strain of Toxoplasma gondii (TgAKe-3) grown in human fibroblast cells at 5 uM; type: functional; outline: as §2
# [12] = tested on: Toxoplasma gondii; assay: Effect of compound on percent survival of adenosine kinase deficient strain of Toxoplasma gondii (TgAKe-3) grown in human fibroblast cells at 0 uM; type: functional; outline: as §2
# [13] = tested on: Toxoplasma gondii; assay: Effect of compound on percent survival of adenosine kinase deficient strain of Toxoplasma gondii (TgAKe-3) grown in human fibroblast cells at 25 uM; type: functional; outline: as §2
# [14] = tested on: Toxoplasma gondii; assay: Effect of compound on percent survival of adenosine kinase deficient strain of Toxoplasma gondii (TgAKe-3) grown in human fibroblast cells at 10 uM; type: functional; outline: as §2
# [15] = tested on: Toxoplasma gondii; assay: Effect of compound on percent survival of adenosine kinase deficient strain of Toxoplasma gondii (TgAKe-3) grown in human fibroblast cells at 50 uM; type: functional; outline: as §2
# [16] = substrate: O=[N+]([O-])c1cccc(CSc2ncnc3c2ncn3[C@@H]2O[C@H](CO)[C@@H](O)[C@H]2O)c1; assay: (§3) Binding affinity at Toxoplasma gondii adenosine kinase.
# Outline: (§4)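 Purified recombinant T. gondii adenosine kinase was expressed in E. coli BL21(DE3)pLysS and purified on two Q-Sepharose columns. The assay contained 50 mM Tris-Cl pH 7.4, 2.5 mM ATP, 5 mM MgCl2, 5 mM creatine phosphate, creatine kinase and 5 μM [8-14C]adenosine, with varied analogue concentrations. Incubation was at 37 °C, stopped by boiling. [14C]AMP was resolved by TLC. Apparent Ki from Dixon plots was taken as apparent Km.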
# [17] = substrate: Nc1ncnc2c1ncn2[C@@H]1O[C@H](CO)[C@@H](O)[C@H]1O; assay: as §3; outline: as §4
# [18] = substrate: OC[C@H]1O[C@@H](n2cnc3c(SCc4ccc(Cl)cc4)ncnc32)[C@H](O)[C@@H]1O; assay: as §3; outline: as §4
# [19] = substrate: COC(=O)c1ccc(CSc2ncnc3c2ncn3[C@@H]2O[C@H](CO)[C@@H](O)[C@H]2O)cc1; assay: as §3; outline: as §4
# [20] = substrate: OC[C@H]1O[C@@H](n2cnc3c(SCc4ccc(OC(F)(F)F)cc4)ncnc32)[C@H](O)[C@@H]1O; assay: as §3; outline: as §4
# [21] = substrate: N#Cc1ccc(CSc2ncnc3c2ncn3[C@@H]2O[C@H](CO)[C@@H](O)[C@H]2O)cc1; assay: as §3; outline: as §4
# [22] = substrate: COc1ccc(CSc2ncnc3c2ncn3[C@@H]2O[C@H](CO)[C@@H](O)[C@H]2O)cc1; assay: as §3; outline: as §4
# [23] = substrate: CC(C)(C)c1ccc(CSc2ncnc3c2ncn3[C@@H]2O[C@H](CO)[C@@H](O)[C@H]2O)cc1; assay: as §3; outline: as §4
# [24] = substrate: O=[N+]([O-])c1ccc(CSc2ncnc3c2ncn3[C@@H]2O[C@H](CO)[C@@H](O)[C@H]2O)cc1; assay: as §3; outline: as §4
# [25] = substrate: OC[C@H]1O[C@@H](n2cnc3c(SCc4c(F)cccc4Cl)ncnc32)[C@H](O)[C@@H]1O; assay: as §3; outline: as §4
# [26] = substrate: Cc1ccccc1CSc1ncnc2c1ncn2[C@@H]1O[C@H](CO)[C@@H](O)[C@H]1O; assay: as §3; outline: as §4
# [27] = substrate: OC[C@H]1O[C@@H](n2cnc3c(SCc4cccc(C(F)(F)F)c4)ncnc32)[C@H](O)[C@@H]1O; assay: as §3; outline: as §4
# [28] = substrate: OC[C@H]1O[C@@H](n2cnc3c(SCc4ccc(Br)cc4)ncnc32)[C@H](O)[C@@H]1O; assay: as §3; outline: as §4
# [29] = substrate: OC[C@H]1O[C@@H](n2cnc3c(SCc4ccccc4Cl)ncnc32)[C@H](O)[C@@H]1O; assay: as §3; outline: as §4
# [30] = substrate: Cc1cc(C)c(CSc2ncnc3c2ncn3[C@@H]2O[C@H](CO)[C@@H](O)[C@H]2O)c(C)c1; assay: as §3; outline: as §4
# [31] = substrate: OC[C@H]1O[C@@H](n2cnc3c(SCc4ccc(Cl)c(Cl)c4)ncnc32)[C@H](O)[C@@H]1O; assay: as §3; outline: as §4
# [32] = substrate: Cc1ccc(CSc2ncnc3c2ncn3[C@@H]2O[C@H](CO)[C@@H](O)[C@H]2O)cc1; assay: as §3; outline: as §4
# [33] = substrate: OC[C@H]1O[C@@H](n2cnc3c(SCc4ccc(Cl)cc4Cl)ncnc32)[C@H](O)[C@@H]1O; assay: as §3; outline: as §4
# [34] = substrate: OC[C@H]1O[C@@H](n2cnc3c(SCc4ccccc4)ncnc32)[C@H](O)[C@@H]1O; assay: as §3; outline: as §4
# [35] = substrate: OC[C@H]1O[C@@H](n2cnc3c(SCc4ccc(F)cc4)ncnc32)[C@H](O)[C@@H]1O; assay: as §3; outline: as §4
# [36] = substrate: Cc1cccc(CSc2ncnc3c2ncn3[C@@H]2O[C@H](CO)[C@@H](O)[C@H]2O)c1; assay: as §3; outline: as §4
molecule,measurement,setting,value
Nc1ccc(S(=O)(=O)Nc2ncccn2)cc1 [SULFADIAZINE],viability at 25 µM,[1],99.8%
same,survival at 25 µM,[2],59.2%
same,Survival,[3],100%
same,viability at 50 µM,[4],100%
same,Survival,[5],100%
same,viability at 10 µM,[6],99.7%
same,survival at 10 µM,[7],64.5%
same,viability at 5 µM,[8],98.2%
same,survival at 5 µM,[9],75.7%
same,survival at 50 µM,[10],46.6%
OC[C@H]1O[C@@H](n2cnc3c(SCc4ccc(Cl)cc4Cl)ncnc32)[C@H](O)[C@@H]1O,viability at 25 µM,[1],94%
same,survival at 25 µM,[2],34.5%
same,Survival,[3],100%
same,viability at 50 µM,[4],99.5%
same,Survival,[5],100%
same,survival at 5 µM,[11],100%
same,viability at 10 µM,[6],99.2%
same,Survival,[12],100%
same,survival at 10 µM,[7],79.1%
same,viability at 5 µM,[8],98.1%
same,survival at 25 µM,[13],100%
same,survival at 10 µM,[14],100%
same,survival at 5 µM,[9],94.8%
same,survival at 50 µM,[15],100%
same,survival at 50 µM,[10],0%
OC[C@H]1O[C@@H](n2cnc3c(SCc4ccc(OC(F)(F)F)cc4)ncnc32)[C@H](O)[C@@H]1O,viability at 25 µM,[1],97.4%
same,survival at 25 µM,[2],54.5%
same,Survival,[3],100%
same,viability at 50 µM,[4],98.6%
same,Survival,[5],100%
same,survival at 5 µM,[11],100%
same,viability at 10 µM,[6],99.9%
same,Survival,[12],100%
same,survival at 10 µM,[7],64.9%
same,viability at 5 µM,[8],100%
same,survival at 25 µM,[13],97.6%
same,survival at 10 µM,[14],100%
same,survival at 5 µM,[9],93.1%
same,survival at 50 µM,[15],95.1%
same,survival at 50 µM,[10],44%
CC(C)(C)c1ccc(CSc2ncnc3c2ncn3[C@@H]2O[C@H](CO)[C@@H](O)[C@H]2O)cc1,viability at 25 µM,[1],100%
same,survival at 25 µM,[2],47.2%
same,Survival,[3],100%
same,viability at 50 µM,[4],99.7%
same,Survival,[5],100%
same,survival at 5 µM,[11],100%
same,viability at 10 µM,[6],100%
same,Survival,[12],100%
same,survival at 10 µM,[7],71.7%
same,viability at 5 µM,[8],97.4%
same,survival at 25 µM,[13],100%
same,survival at 10 µM,[14],100%
same,survival at 5 µM,[9],83.3%
same,survival at 50 µM,[15],100%
same,survival at 50 µM,[10],12.2%
CCc1nc(N)nc(N)c1-c1ccc(Cl)cc1 [PYRIMETHAMINE],viability at 25 µM,[1],100%
same,survival at 25 µM,[2],11.8%
same,Survival,[3],100%
same,viability at 50 µM,[4],100%
same,Survival,[5],100%
same,viability at 10 µM,[6],98.8%
same,survival at 10 µM,[7],36.3%
same,viability at 5 µM,[8],100%
same,survival at 5 µM,[9],53.8%
same,survival at 50 µM,[10],6.9%
"Adenosine kinase (Toxoplasma gondii), Q9TVW2 (protein) MAVDSSNSATGPMRVFAIGNPILDLVAEVPSSFLDEFFLKRGDATLATPEQMRIYSTLDQFNPTSLPGGSALNSVRVVQKLLRKPGSAGYMGAIGDDPRGQVLKELCDKEGLATRFMVAPGQSTGVCAVLINEKERTLCTHLGACGSFRLPEDWTTFASGALIFYATAYTLTATPKNALEVAGYAHGIPNAIFTLNLSAPFCVELYKDAMQSLLLHTNILFGNEEEFAHLAKVHNLVAAEKTALSTANKEHAVEVCTGALRLLTAGQNTGATKLVVMTRGHNPVIAAEQTADGTVVVHEVGVPVVAAEKIVDTNGAGDAFVGGFLYALSQGKTVKQCIMCGNACAQDVIQHVGFSLSFTSLPC",Km,[16],3 µM
same,Km,[17],2.4 µM
same,Km,[18],2.1 µM
same,Km,[19],96.1 µM
same,Km,[20],141 µM
same,Km,[21],0.9 µM
same,Km,[22],2.6 µM
same,Km,[23],113 µM
same,Km,[24],1.1 µM
same,Km,[25],37.7 µM
same,Km,[26],1.5 µM
same,Km,[27],2.9 µM
same,Km,[28],7.5 µM
same,Km,[29],1.4 µM
same,Km,[30],150 µM
same,Km,[31],2.5 µM
same,Km,[32],3.3 µM
same,Km,[33],0.7 µM
same,Km,[34],2.4 µM
same,Km,[35],1.2 µM
same,Km,[36],1.3 µM
